Tests used:
Type in all cases: functional
Set-up in all cases: scale not given: the % may be the effect or the level left
SR = experiment: Growth inhibition of human SR cells assessed tumor cell growth at 10^-5 M
How it was run: (§1)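 Single-dose screen at 10^-5 M across the 60 human tumor cell line panel, run to NCI standards. The value is the percent growth of each cell line in the presence of compound. Compounds active at this dose moved on to five-concentration testing (10^-4 to 10^-8 M).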

UO-31 = experiment: Growth inhibition of human UO31 cells assessed tumor cell growth at 10^-5 M; how it was run: as §1
786-0 = experiment: Growth inhibition of human 786-0 cells assessed tumor cell growth at 10^-5 M
How it was run: (§2)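 NCI 60-human-tumor-cell-line panel screen. Each compound was tested at a single concentration of 10^-5 M, and percent growth of tumor cells was recorded for each cell line. Growth inhibition was expressed from these percent-growth values.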

HOP-62 = experiment: Growth inhibition of human HOP62 cells assessed tumor cell growth at 10^-5 M; how it was run: as §2
SF-295 = experiment: Growth inhibition of human SF295 cells assessed tumor cell growth at 10^-5 M; how it was run: as §2
[1] = Growth inhibition of human […] cells assessed tumor cell growth at 10^-5 M; how it was run: as §2
OVCAR-5 = experiment: Growth inhibition of human OVCAR5 cells assessed tumor cell growth at 10^-5 M; how it was run: as §2
ACHN = experiment: Growth inhibition of human ACHN cells assessed tumor cell growth at 10^-5 M; how it was run: as §2
UACC-62 = experiment: Growth inhibition of human UACC62 cells assessed tumor cell growth at 10^-5 M; how it was run: as §1
CCRF-CEM = experiment: Growth inhibition of human CCRF-CEM cells assessed tumor cell growth at 10^-5 M; how it was run: as §2
HOP-92 = experiment: Growth inhibition of human HOP92 cells assessed tumor cell growth at 10^-5 M; how it was run: as §2
MOLT-4 = experiment: Growth inhibition of human MOLT4 cells assessed tumor cell growth at 10^-5 M; how it was run: as §2
NCI-H23 = experiment: Growth inhibition of human NCI-H23 cells assessed tumor cell growth at 10^-5 M; how it was run: as §2
TK-10 = experiment: Growth inhibition of human TK10 cells assessed tumor cell growth at 10^-5 M; how it was run: as §1
NCI-H322M = experiment: Growth inhibition of human NCI-H322M cells assessed tumor cell growth at 10^-5 M; how it was run: as §2
K562 = experiment: Growth inhibition of human K562 cells assessed tumor cell growth at 10^-5 M; how it was run: as §2
CAKI-1 = experiment: Growth inhibition of human Caki1 cells assessed tumor cell growth at 10^-5 M; how it was run: as §2
LOX IMVI = experiment: Growth inhibition of human LOXIMVI cells assessed tumor cell growth at 10^-5 M; how it was run: as §2
DU-145 = experiment: Growth inhibition of human DU145 cells assessed tumor cell growth at 10^-5 M; how it was run: as §2
MDA-MB-468 = experiment: Growth inhibition of human MDA-MB-468 cells assessed tumor cell growth at 10^-5 M; how it was run: as §2
MCF7 = experiment: Growth inhibition of human MCF7 cells assessed tumor cell growth at 10^-5 M; how it was run: as §2
OVCAR-8 = experiment: Growth inhibition of human OVCAR8 cells assessed tumor cell growth at 10^-5 M; how it was run: as §2
SK-OV-3 = experiment: Growth inhibition of human SKOV3 cells assessed tumor cell growth at 10^-5 M; how it was run: as §2
EKVX = experiment: Growth inhibition of human EKVX cells assessed tumor cell growth at 10^-5 M; how it was run: as §2
Malme-3M = experiment: Growth inhibition of human MALME-3M cells assessed tumor cell growth at 10^-5 M; how it was run: as §2
KM12 = experiment: Growth inhibition of human KM12 cells assessed tumor cell growth at 10^-5 M; how it was run: as §2
SK-MEL-28 = experiment: Growth inhibition of human SK-MEL-28 cells assessed tumor cell growth at 10^-5 M; how it was run: as §2
NCI-H226 = experiment: Growth inhibition of human NCI-H226 cells assessed tumor cell growth at 10^-5 M; how it was run: as §2
SNB-19 = experiment: Growth inhibition of human SNB19 cells assessed tumor cell growth at 10^-5 M; how it was run: as §1
UACC-257 = experiment: Growth inhibition of human UACC257 cells assessed tumor cell growth at 10^-5 M; how it was run: as §1
HT-29 = experiment: Growth inhibition of human HT-29 cells assessed tumor cell growth at 10^-5 M; how it was run: as §2
SW-620 = experiment: Growth inhibition of human SW620 cells assessed tumor cell growth at 10^-5 M; how it was run: as §1
M14 = experiment: Growth inhibition of human M14 cells assessed tumor cell growth at 10^-5 M; how it was run: as §2
U-251 = experiment: Growth inhibition of human U251 cells assessed tumor cell growth at 10^-5 M; how it was run: as §1
SF-268 = experiment: Growth inhibition of human SF268 cells assessed tumor cell growth at 10^-5 M; how it was run: as §2
HCT-15 = experiment: Growth inhibition of human HCT15 cells assessed tumor cell growth at 10^-5 M; how it was run: as §2
NCI/ADR-RES = experiment: Growth inhibition of human NCI/ADR-RES cells assessed tumor cell growth at 10^-5 M; how it was run: as §2
MDA-MB-435 = experiment: Growth inhibition of human MDA-MB-435 cells assessed tumor cell growth at 10^-5 M; how it was run: as §2
[2] = Growth inhibition of human Hs 578T cells assessed tumor cell growth at 10^-5 M; how it was run: as §2
SN12C = experiment: Growth inhibition of human SN12C cells assessed tumor cell growth at 10^-5 M; how it was run: as §2
HL-60(TB) = experiment: Growth inhibition of human HL-60(TB) cells assessed tumor cell growth at 10^-5 M
How it was run: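 HL-60(TB), part of the 60-line panel, tested at a single concentration of 10^-5 M. The read-out is percent tumor cell growth relative to untreated growth.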

HCC 2998 = experiment: Growth inhibition of human HCC2998 cells assessed tumor cell growth at 10^-5 M; how it was run: as §2
HCT-116 = experiment: Growth inhibition of human HCT116 cells assessed tumor cell growth at 10^-5 M; how it was run: as §2
RXF 393 = experiment: Growth inhibition of human RXF393 cells assessed tumor cell growth at 10^-5 M; how it was run: as §2
NCI-H460 = experiment: Growth inhibition of human NCI-H460 cells assessed tumor cell growth at 10^-5 M; how it was run: as §2
NCI-H522 = experiment: Growth inhibition of human NCI-H522 cells assessed tumor cell growth at 10^-5 M; how it was run: as §2
COLO 205 = experiment: Growth inhibition of human COLO205 cells assessed tumor cell growth at 10^-5 M; how it was run: as §2
MDA-MB-231 = experiment: Growth inhibition of human MDA-MB-231 cells assessed tumor cell growth at 10^-5 M; how it was run: as §2
OVCAR-3 = experiment: Growth inhibition of human OVCAR3 cells assessed tumor cell growth at 10^-5 M; how it was run: as §2
SNB-75 = experiment: Growth inhibition of human SNB75 cells assessed tumor cell growth at 10^-5 M; how it was run: as §1
PC-3 = experiment: Growth inhibition of human PC3 cells assessed tumor cell growth at 10^-5 M; how it was run: as §2
BT-549 = experiment: Growth inhibition of human BT549 cells assessed tumor cell growth at 10^-5 M; how it was run: as §2
IGROV-1 = experiment: Growth inhibition of human IGROV1 cells assessed tumor cell growth at 10^-5 M; how it was run: as §2
A549 = experiment: Growth inhibition of human A549 cells assessed tumor cell growth at 10^-5 M; how it was run: as §2
SK-MEL-5 = experiment: Growth inhibition of human SK-MEL-5 cells assessed tumor cell growth at 10^-5 M; how it was run: as §2
A498 = experiment: Growth inhibition of human A498 cells assessed tumor cell growth at 10^-5 M; how it was run: as §2
T47D = experiment: Growth inhibition of human T47D cells assessed tumor cell growth at 10^-5 M; how it was run: as §1
OVCAR-4 = experiment: Growth inhibition of human OVCAR4 cells assessed tumor cell growth at 10^-5 M; how it was run: as §2
SF-539 = experiment: Growth inhibition of human SF539 cells assessed tumor cell growth at 10^-5 M; how it was run: as §2
SK-MEL-2 = experiment: Growth inhibition of human SK-MEL-2 cells assessed tumor cell growth at 10^-5 M; how it was run: as §2

## CC1=NN(c2cccc(Cl)c2)C(=O)/C1=C\c1cn(C(=O)c2ccc(Cl)cc2)c2ccccc12
SR
  Activity: 96.12%
UO-31
  Activity: 76.43%
786-0
  Activity: 104.1%
HOP-62
  Activity: 94.61%
SF-295
  Activity: 102.34%
[1]
  Activity: 97.03%
OVCAR-5
  Activity: 97.61%
ACHN
  Activity: 88.25%
UACC-62
  Activity: 90.62%
CCRF-CEM
  Activity: 118.43%
HOP-92
  Activity: 99.69%
MOLT-4
  Activity: 99.47%
NCI-H23
  Activity: 91.24%
TK-10
  Activity: 167.41%
NCI-H322M
  Activity: 109.45%
K562
  Activity: 107.93%
CAKI-1
  Activity: 92.37%
LOX IMVI
  Activity: 90.49%
DU-145
  Activity: 104.66%
MDA-MB-468
  Activity: 103.55%
MCF7
  Activity: 87.82%
OVCAR-8
  Activity: 98.63%
SK-OV-3
  Activity: 91.35%
EKVX
  Activity: 79.35%
Malme-3M
  Activity: 101.23%
KM12
  Activity: 93.09%
SK-MEL-28
  Activity: 112.94%
NCI-H226
  Activity: 86.8%
SNB-19
  Activity: 99.84%
UACC-257
  Activity: 105.58%
HT-29
  Activity: 101.17%
SW-620
  Activity: 99.26%
M14
  Activity: 96.55%
U-251
  Activity: 94.02%
SF-268
  Activity: 98.24%
HCT-15
  Activity: 91.41%
NCI/ADR-RES
  Activity: 107.61%
MDA-MB-435
  Activity: 120.68%
[2]
  Activity: 92.29%
SN12C
  Activity: 92.22%
HL-60(TB)
  Activity: 117.42%
HCC 2998
  Activity: 108.88%
HCT-116
  Activity: 100.16%
RXF 393
  Activity: 94.47%
NCI-H460
  Activity: 109.18%
NCI-H522
  Activity: 100.77%
COLO 205
  Activity: 113.51%
MDA-MB-231
  Activity: 87.79%
OVCAR-3
  Activity: 97.57%
SNB-75
  Activity: 80.97%
PC-3
  Activity: 95.29%
BT-549
  Activity: 95.84%
IGROV-1
  Activity: 75.7%
A549
  Activity: 96.27%
SK-MEL-5
  Activity: 90.74%
A498
  Activity: 123.09%
T47D
  Activity: 79.84%
OVCAR-4
  Activity: 99.58%
SF-539
  Activity: 97.75%
SK-MEL-2
  Activity: 105.09%

## O=C1C(=Cc2cn(Cc3ccccc3)c3ccccc23)C(=O)N(Cc2ccccc2)C(=O)N1Cc1ccccc1
SR
  Activity: 87.2%
UO-31
  Activity: 73.3%
786-0
  Activity: 93.2%
HOP-62
  Activity: 85.4%
SF-295
  Activity: 34.3%
[1]
  Activity: 93.2%
OVCAR-5
  Activity: -7.2%
ACHN
  Activity: 86.2%
UACC-62
  Activity: 53.1%
CCRF-CEM
  Activity: 117.9%
HOP-92
  Activity: 90.9%
MOLT-4
  Activity: 95.2%
NCI-H23
  Activity: 87.7%
TK-10
  Activity: 40.6%
NCI-H322M
  Activity: 105%
K562
  Activity: 81.4%
CAKI-1
  Activity: 94.6%
LOX IMVI
  Activity: 87.1%
DU-145
  Activity: 110.4%
MDA-MB-468
  Activity: -71.7%
MCF7
  Activity: 80.2%
OVCAR-8
  Activity: 83.5%
SK-OV-3
  Activity: 47.7%
EKVX
  Activity: 97.5%
Malme-3M
  Activity: 104.8%
KM12
  Activity: 100.7%
SK-MEL-28
  Activity: 109.5%
NCI-H226
  Activity: -49.4%
SNB-19
  Activity: 87.1%
UACC-257
  Activity: 52.9%
HT-29
  Activity: 110.8%
SW-620
  Activity: 100.6%
M14
  Activity: 103.5%
U-251
  Activity: 75.6%
SF-268
  Activity: 87.5%
HCT-15
  Activity: 85.7%
NCI/ADR-RES
  Activity: 105.7%
MDA-MB-435
  Activity: 108.2%
[2]
  Activity: 90.7%
SN12C
  Activity: 101.3%
HL-60(TB)
  Activity: 96.4%
HCC 2998
  Activity: 97.4%
HCT-116
  Activity: 76.1%
RXF 393
  Activity: 57.6%
NCI-H460
  Activity: 36%
NCI-H522
  Activity: 87.6%
COLO 205
  Activity: 26.4%
MDA-MB-231
  Activity: 89.3%
OVCAR-3
  Activity: 97.7%
SNB-75
  Activity: 44.9%
PC-3
  Activity: 90.3%
BT-549
  Activity: 118.1%
IGROV-1
  Activity: 75.7%
A549
  Activity: 80%
SK-MEL-5
  Activity: 104.1%
A498
  Activity: -95.7%
T47D
  Activity: 51.6%
OVCAR-4
  Activity: 57.3%
SF-539
  Activity: 83.5%
SK-MEL-2
  Activity: 83.9%

Reference: ChEMBL document CHEMBL1811814, “Synthesis and evaluation of indole, pyrazole, chromone and pyrimidine based conjugates for tumor growth inhibitory activities--development of highly efficacious cytotoxic agents” (Eur J Med Chem, 2010)
